Experimental data: ChEMBL document CHEMBL3526081 (Drug Metab Dispos, 2011)

How the values were obtained:
Format in all cases: ADME
Conditions in all cases: 0.5 h
[1] = Drug metabolism in Swiss-Hauschka (ICR) mouse liver microsomes assessed as 1alpha-hydroxylcinobufagin formation at 100 uM at 37 degC after 30 mins by UFLC-ESI-MS analysis in presence of 1 uM ketoconazole CYP3A4 inhibitor
How it was run: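 Chemical inhibition: selective P450 inhibitors (furafylline, sulfaphenazole, ketoconazole) added to liver microsome incubations in 100 mM potassium phosphate pH 7.4 with NADPH-generating system at 37°C. Hydroxylated metabolite formation quantified by UFLC at 294 nm against standards. Mean ± S.D. of three experiments in duplicate.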

Liver microsome [2] = assay: Drug metabolism in human liver microsomes assessed as 1alpha-hydroxylcinobufagin formation at 100 uM at 37 degC after 30 mins […] in presence of 10 uM sulfaphenazole CYP2C9 inhibitor
Liver = assay: Ratio of Vmax/Km in Swiss-Hauschka (ICR) mouse liver microsomes assessed as 1alpha-hydroxylcinobufagin formation at 100 uM […] by UFLC-ESI-MS analysis
Liver microsome [3] = assay: Drug metabolism in human liver microsomes assessed as 1alpha-hydroxylcinobufagin formation at 100 uM at 37 degC after 30 mins […] in presence of 1 uM ketoconazole CYP3A4 inhibitor
[4] = Drug metabolism in Swiss-Hauschka (ICR) mouse liver microsomes assessed as 5beta-hydroxylcinobufagin formation at 100 uM at 37 degC after 30 mins by UFLC-ESI-MS analysis in presence of NADPH-generating system
How it was run: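 Liver microsomes (0.3 mg protein/ml) incubated with 100 µM substrate at 37°C for 30 min, in 100 mM potassium phosphate pH 7.4 with NADPH-generating system (1 mM NADP+, 10 mM glucose 6-phosphate, 1 unit/ml G6PDH, 4 mM MgCl2). Acetonitrile ≤1% final. Stopped with ice-cold acetonitrile and centrifuged. Metabolites identified by UFLC-ESI-MS and quantified by UFLC-DAD at 294 nm against authentic standard curves.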

CC(=O)O[C@H]1[C@H]2O[C@]23[C@@H]2CC[C@@H]4C[C@@H](O)CC[C@]4(C)[C@H]2CC[C@]3(C)[C@H]1c1ccc(=O)oc1 [CINOBUFAGIN]
Drug metabolism [1]: metabolite_not_detected
Drug metabolism (Liver microsome [2]): metabolite_detected
Vmax/Km (Liver): 595 µL/min/mg
Drug metabolism (Liver microsome [3]): metabolite_not_detected
Drug metabolism [4]: metabolite_detected
